The nature of assay [1]: inhibitors of TNFa-induced NFkB p65 translocation, primary screen, imaging, HUVEC, MLSMR starter and 10KST1 sets (AID 438).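 For inhibition: signal is the nuclear over cytoplasmic p65 intensity ratio per well.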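 Note: compound added about 3h40 before a 20 min TNFalpha stimulation.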 As to conditions: HUVEC TNFa-induced p65 nuclear translocation; cell count: measured here: nuclei count (cytotoxicity indicator), at 2.08 µM; inhibition: at 2 µM, stronger effect = higher value, 0% TNFa-plus-vehicle, 100% no-TNFa wells.
A short description of assay [2]: endothelial E-selectin expression blockers – imaging, HUVEC, immunofluorescence, MLSMR starter and 10KST1 sets, primary screen (AID 487;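 active = visually confirmed hit in the image check and inhibition above 20%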;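 for inhibition: signal is fraction of cell area covered by stained E-selectin grains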;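 for nuclei count: 100% = median nuclei count of all wells on the same plate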). As to conditions: HUVEC TNFalpha-induced E-selectin immunofluorescence imaging, at 2 µM; inhibition: stronger effect = higher value; nuclei count: measured here: cell number, toxicity.
Assay [3] is described as follows: Primary imaging screen for DUSP6 inhibitors that restore phospho-Erk in transfected HeLa cells, chemical complementation (AID 609;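 active = compounds giving at least 50% inhibition in the cell-based MKP-3 phosphatase rescue imaging test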;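 for inhibition: phospho-Erk level distribution per well compared with pooled transfected vehicle control wells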). As to conditions: HeLa MKP-3 transfected, phospho-Erk imaging KS statistic, at 10 µM, cells stimulated with TPA for 15 min.
The target in assay [4] is Dual specificity protein phosphatase 6 (Homo sapiens) (UniProt Q16828). Described as above. As to conditions: HeLa MKP-3 transfected, phospho-Erk imaging KS statistic; at 10 µM; stronger effect = higher value; cells stimulated with TPA for 15 min.
Chain of Dual specificity protein phosphatase 6 (Homo sapiens) (Q16828 whole entry, looked up): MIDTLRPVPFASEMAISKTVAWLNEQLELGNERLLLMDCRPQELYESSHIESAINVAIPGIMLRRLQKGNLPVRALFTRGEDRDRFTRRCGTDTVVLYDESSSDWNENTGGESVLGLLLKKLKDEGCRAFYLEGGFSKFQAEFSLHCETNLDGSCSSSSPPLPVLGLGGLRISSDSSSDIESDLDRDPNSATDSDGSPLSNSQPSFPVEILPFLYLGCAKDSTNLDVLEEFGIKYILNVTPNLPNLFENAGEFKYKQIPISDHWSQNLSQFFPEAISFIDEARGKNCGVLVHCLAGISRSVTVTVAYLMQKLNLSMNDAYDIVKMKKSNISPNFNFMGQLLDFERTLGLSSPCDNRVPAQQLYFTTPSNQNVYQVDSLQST
Assay [5] concerns the target Voltage-gated potassium channel subunit beta-2 (Rattus norvegicus) (UniProt P62483). The assay is described as follows: inhibitors of rat Kvbeta2 reductase activity – biochemical, NADPH fluorescence, primary screen (AID 622;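 active = fluorescence slope higher than the sample average by over 3 SD, cut at about -0.22 in these data, passing the limit was not always enough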;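 note: slope of raw intensity against log time taken from 70 to 1610 s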). As to conditions: recombinant KvBeta, 4-cyanobenzaldehyde reduction, at 10 µM, stronger effect = higher value.
Assay [6] has the same target. The assay is described as follows: enhancers of rat Kvbeta2 NADPH turnover – biochemical, NADPH fluorescence, primary screen (AID 623;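 active = NADPH fluorescence slope more negative than the mean of all samples by about 3 SD, 99.7% confidence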;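 note: fluorescence intensity change per second fitted from 20 to 320 s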). As to conditions: Recombinant KvBeta, NADPH fluorescence decrease slope, 10 min; at 10 µM; stronger effect = lower value.
Assay [7] addresses Muscarinic acetylcholine receptor M4 (Homo sapiens) (UniProt P08173). The assay is described as follows: M4-linked GIRK flux change, two-sided – cell-based, HEK293 M4/GIRK, thallium flux, BTC-AM, M4 allosteric agonist project, primary screen (AID 625;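 active = fluorescence slope after compound addition differing from the mean of all tested samples at 99.7% confidence, mostly higher but some lower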;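 note: thallium influx through GIRK channels coupled to M4 in HEK293 cells with BTC-AM dye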). As to conditions: at 10 µM, actives lie on both sides. An outline of the steps:
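Material: M4/GIRK1/GIRK2 stable HEK293 cell line. Medium: pH 7.3 thallium assay buffer. Dosing: single compound concentration, 10 µM final. Schedule: 1 h dye loading, 2 min kinetic read. Measured by: kinetic fluorescence with BTC-AM dye. Read-out: post-addition slope, 15–24 s, of baseline-normalized fluorescence. Benchmarks: carbachol and DMSO controls.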

Assay [8] in a line: inhibitors of larval lipid processing in zebrafish, primary screen, whole organism, PED6 fluorescence, gall bladder and intestine (AID 686;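 active = a full or partial loss of lipid-probe fluorescence in the fish gall bladder, intestine or both, judged by eye; inactive = no fluorescence loss, or compound toxic to the fish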;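 note: larvae 5 to 7 days old with five fish per well; signal comes from phospholipase A2 cleavage of quenched PED6 carried via bile; overnight exposure to compound and PED6 before scoring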). As to conditions: Zebrafish larvae PED6 lipid processing, fluorescence scoring; screened at 20 µM (by protocol). In short, it runs like this:
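System: live zebrafish larvae aged 5-7 days, whole organism; measure: graded gall bladder and intestinal fluorescence inhibition per well; incubation: overnight exposure; reagent: ingested quenched lipid PED6 at 100 nM; signal: By-eye fluorescence microscopy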

Assay [9] can be described thus: loss of swimming-algae plug formation – whole organism, Chlamydomonas reinhardtii, WT vs cilia-less mutant, absorbance, 96-well, primary screen (AID 463189;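 active = inhibition at or above 50% relative to wild type and mutant plate controls; inactive = inhibition below 50%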;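 note: 0% = wild type cc124 cells in DMSO and 100% = ciliumless bld1 mutant cells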). As to conditions: Chlamydomonas reinhardtii gravitaxis, OD600 absorbance, 2 days; at 10 µM; stronger effect = higher value.
[10] abbreviates: measured here: cell density z-score.
Where [11] appears, read: measured here: nuclear c-Myc green intensity z-score.
Setting [12] is: measured here: nuclear pErk red intensity z-score, stronger effect = higher value.

The source made the active and inactive calls.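 Rule for the calls, unless noted: active = inhibition above 20% together with a positive visual image hit; inconclusive = visual image hit but inhibition not above 20%; inactive = no visual image hit.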

Chain of Muscarinic acetylcholine receptor M4 (Homo sapiens) (P08173 whole entry, looked up): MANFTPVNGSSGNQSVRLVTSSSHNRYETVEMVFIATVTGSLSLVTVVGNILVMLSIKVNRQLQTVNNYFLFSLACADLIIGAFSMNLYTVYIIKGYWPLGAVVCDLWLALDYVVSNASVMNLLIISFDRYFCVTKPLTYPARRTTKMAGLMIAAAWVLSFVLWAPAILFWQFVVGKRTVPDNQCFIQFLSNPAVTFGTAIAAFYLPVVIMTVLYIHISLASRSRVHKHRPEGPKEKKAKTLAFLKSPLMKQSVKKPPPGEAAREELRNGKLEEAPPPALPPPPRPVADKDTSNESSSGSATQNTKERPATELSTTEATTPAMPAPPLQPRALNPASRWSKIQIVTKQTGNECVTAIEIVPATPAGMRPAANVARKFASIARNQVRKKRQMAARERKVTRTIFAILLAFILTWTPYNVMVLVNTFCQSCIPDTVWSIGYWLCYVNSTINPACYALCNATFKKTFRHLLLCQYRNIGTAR
Chain of Voltage-gated potassium channel subunit beta-2 (Rattus norvegicus) (P62483 whole entry, looked up): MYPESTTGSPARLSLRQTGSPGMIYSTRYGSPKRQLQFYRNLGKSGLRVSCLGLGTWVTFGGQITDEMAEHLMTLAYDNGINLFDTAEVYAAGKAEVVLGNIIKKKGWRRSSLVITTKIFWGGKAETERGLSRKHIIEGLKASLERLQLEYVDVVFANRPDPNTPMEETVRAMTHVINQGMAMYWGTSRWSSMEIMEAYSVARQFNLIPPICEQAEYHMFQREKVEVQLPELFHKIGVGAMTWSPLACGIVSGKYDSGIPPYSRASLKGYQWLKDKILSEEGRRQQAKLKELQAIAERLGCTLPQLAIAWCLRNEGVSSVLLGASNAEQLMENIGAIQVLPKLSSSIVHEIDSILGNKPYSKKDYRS

The inhibition is the drop in the measured response relative to a control, in per cent. Consider `CCN(CC)C(=O)COn1c(SCC(=O)N(CC)CC)nc2ccccc2c1=O`, for which the cell count in assay [1] amounted to 714. Further, the inhibition in assay [1] was 1% (inactive); in assay [2] it was 10.1% (inactive); in assay [4] it was -1.12% (inactive); in assay [9], -1.16% (inactive). In assay [2], this compound came in with a nuclei count of 161%. Further, the z-score in [3] (setting [10]) is -0.154; in assay [3] (setting [11]) it was -0.248; in assay [3] (setting [12]), 0.329. Also, the fluorescence slope was -0.42 (inactive) in assay [5] and 0.00498 (inactive) in assay [7]. Also, the NADPH fluorescence slope in assay [6] was -4.1e-05 (inactive). Moreover, the result in assay [8] was inactive.

For `O=S(=O)(c1cccc(-c2csc(-c3ccccc3)n2)c1)N1CCOCC1`, the cell count in assay [1] stood at 681. Moreover, the inhibition was -6% (inactive) in [1], 21.6% (inactive) in assay [2], -2.29% (inactive) in assay [4] and 25.2% (inactive) in [9]. This compound also displayed a nuclei count in [2] of 172%. Besides, the z-score is -0.667 in assay [3] (setting [10]), -0.235 in assay [3] (setting [11]) and -0.477 in [3] (setting [12]). The values for the fluorescence slope in assay [5] and in assay [7] were -0.452 (inactive) and 0.00515 (inactive), respectively. Further, the NADPH fluorescence slope in assay [6] was -5.8e-05 (inactive). In addition, the result in assay [8] was inactive.

Take `Cc1cc(N2C(=O)C(=O)/C(=C(/O)c3ccccc3)C2c2cccs2)no1` (centres undefined): in [1], the cell count came out at 668. Besides, the inhibition in [1] was 0.1% (inactive); in [2], -91.9% (inactive); in assay [4], 6.04% (inactive); in assay [9], 24.8% (inactive). This compound also came in with a nuclei count in [2] of 165%. The z-score is 0.267 in assay [3] (setting [10]), -0.396 in [3] (setting [11]) and -0.163 in assay [3] (setting [12]). Further, the fluorescence slope in [5] is -0.486 (inactive); in assay [7], 0.00578 (inactive). For the same compound, the NADPH fluorescence slope in [6] was -1.4e-05 (inactive). For the same compound, the outcome in [8] was inactive.

For `C=CCOc1nc2c(c(=O)n(Cc3ccc(Cl)cc3)c(=O)n2C)n1C`, in assay [1], the cell count was 534. Also, the inhibition in [1] is -5.1% (inactive); in [2], 22.1% (inactive); in assay [4], -9.91% (inactive); in [9], -3.62% (inactive). Also, the nuclei count in [2] came out at 170%. Further, the z-score is -0.487 in assay [3] (setting [10]), 1.21 in assay [3] (setting [11]) and 0.796 in assay [3] (setting [12]). The figures for the fluorescence slope in [5] and in [7] were -0.414 (inactive) and 0.00453 (inactive), respectively. For the same compound, the NADPH fluorescence slope in assay [6] is -5.4e-05 (inactive). Further, the compound was called inactive in assay [8].

Take `CCCCC(=O)c1c(C)cc(C)[nH]c1=O`: the cell count in assay [1] worked out at 721. Further, the inhibition was -6.7% (inactive) in [1], -99.5% (inactive) in [2], 3.97% (inactive) in assay [4] and 0.273% (inactive) in [9]. The compound further yielded a nuclei count in assay [2] of 191%. For the same compound, the values for the z-score in assay [3] (setting [10]), in [3] (setting [11]) and in assay [3] (setting [12]) were 0.203, 0.876 and 0.0182, respectively. Also, the fluorescence slope was -0.482 (inactive) in [5] and 0.00582 (inactive) in assay [7]. Further, in [6], the NADPH fluorescence slope is -7.1e-05 (inactive). In addition, the call in [8] was inactive.

With `CCc1nc(N2CCN(C(=O)c3ccccc3)CC2)c(C#N)c2c1COC(C)(C)C2`, in assay [1], the cell count was found to be 548. Further, the inhibition is 2% (inactive) in [1], -77.4% (inactive) in [2], 3.42% (inactive) in [4] and 5.51% (inactive) in assay [9]. This compound also registered a nuclei count in [2] of 113%. The z-score in assay [3] (setting [10]) is -0.584; in assay [3] (setting [11]), 0.135; in assay [3] (setting [12]) it was 0.894. In addition, the fluorescence slope in [5] is -0.474 (inactive); in [7] it was 0.00455 (inactive). Besides, in [6], the NADPH fluorescence slope is 6.5e-05 (inactive). The compound was classed as inactive in [8].

For the compound `Cc1ccccc1COc1ccc(/C(O)=C2/C(=O)C(=O)N(CCCn3ccnc3)C2c2ccco2)cc1` (centres undefined), in assay [1], the cell count was found to be 642. The inhibition in [1] was -2.1% (inactive); in assay [2], -23.1% (inactive); in [4], 9.37% (inactive); in [9], 13.6% (inactive). Besides, the nuclei count in assay [2] turned out to be 171%. Besides, the z-score was -1.5 in assay [3] (setting [10]), -0.323 in [3] (setting [11]) and 2.13 in [3] (setting [12]). Moreover, the values for the fluorescence slope in assay [5] and in assay [7] were -0.48 (inactive) and 0.00521 (inactive), respectively. Moreover, the NADPH fluorescence slope in assay [6] is -0.00012 (inactive). The outcome in assay [8] was inactive.

For `c1ccc(-n2ncc3c(N4CCCC4)ncnc32)cc1`, the cell count in assay [1] amounted to 589. Further, the inhibition in assay [1] was -7% (inactive); in [2], 12.6% (inactive); in assay [4] it was 7.42% (inactive); in assay [9], 15.7% (inactive). Moreover, the nuclei count in assay [2] was found to be 188%. The z-score in assay [3] (setting [10]) is 0.427; in [3] (setting [11]), 1.25; in assay [3] (setting [12]), -0.224. Besides, the fluorescence slope is -0.378 (inactive) in assay [5] and 0.00634 (inactive) in assay [7]. Further, the NADPH fluorescence slope in assay [6] is -3.1e-05 (inactive). Moreover, the call in assay [8] was inactive.

For the compound `COc1ccc(CNc2oc(COc3ccc(Cl)cc3)nc2C#N)cc1`, the cell count in assay [1] is 484. In addition, the inhibition in [1] is 5.8% (inactive); in assay [2], -33.3% (inactive); in assay [4], -5.62% (inactive); in assay [9], 2.55% (inactive). The compound further returned a nuclei count in assay [2] of 164%. For the same compound, the figures for the z-score in assay [3] (setting [10]), in assay [3] (setting [11]) and in assay [3] (setting [12]) were 0.0253, 0.364 and 0.0628, respectively. In addition, the values for the fluorescence slope in assay [5] and in assay [7] were -0.474 (inactive) and 0.00987 (inactive), respectively. Further, the NADPH fluorescence slope in assay [6] was -3.7e-05 (inactive). Moreover, the call in [8] was inactive.

For the compound `O=C(O)CSCC(=O)Nc1ccc(S(=O)(=O)N2CCCCC2)cc1`, the cell count in [1] came to 500. Moreover, the inhibition in [1] is -7.8% (inactive); in assay [2], -62% (inactive); in assay [4], -3.95% (inactive); in assay [9] it was -4.71% (inactive). In assay [2], the nuclei count stood at 162%. Besides, the results for the z-score in [3] (setting [10]), in assay [3] (setting [11]) and in [3] (setting [12]) were 0.13, -1.22 and 0.192, respectively. The fluorescence slope is -0.424 (inactive) in assay [5] and 0.00479 (inactive) in assay [7]. Also, in assay [6], the NADPH fluorescence slope was -3.2e-05 (inactive). In addition, in [8], the compound was classed as inactive.

Regarding `CCOC(=O)/C(C#N)=C1/SC(CCO)C(=O)N1c1ccccc1` (centres undefined), the cell count in [1] was 541. Besides, the inhibition in [1] was -19.2% (inactive); in [2], -6.8% (inactive); in [4], -2.59% (inactive); in assay [9] it was -8.39% (inactive). The same compound registered a nuclei count in [2] of 122%. Further, the z-score in assay [3] (setting [10]) is -0.811; in [3] (setting [11]), 0.0733; in assay [3] (setting [12]), 0.776. Further, the fluorescence slope in assay [5] is -0.373 (inactive); in assay [7], 0.00516 (inactive). Moreover, the NADPH fluorescence slope in assay [6] is -2e-05 (inactive). Also, the compound was classed as inactive in assay [8].

Consider `Cc1nc(NCCCO)c(C#N)c2c1COC(C)(C)C2`, for which the cell count in assay [1] came out at 588. The inhibition was -3.1% (inactive) in assay [1], -70% (inactive) in assay [2], 12.8% (inactive) in assay [4] and 24% (inactive) in [9]. In assay [2], the nuclei count was determined as 142%. Further, the z-score in [3] (setting [10]) is -0.306; in [3] (setting [11]), -0.435; in [3] (setting [12]), -0.462. Moreover, the fluorescence slope in assay [5] is -0.432 (inactive); in assay [7] it was 0.00443 (inactive). Also, the NADPH fluorescence slope in assay [6] is -9.1e-05 (inactive). Moreover, the compound was called inactive in assay [8].

For `N#Cc1c(N2CCCCC2)nc(N2CCCCC2)c2c1CCN(Cc1ccccc1)C2`, in assay [1], the cell count turned out to be 606. In addition, the inhibition in assay [1] is -3.7% (inactive); in assay [2] it was -146% (inactive); in assay [4] it was -4.59% (inactive); in assay [9] it was 4.47% (inactive). Also, the nuclei count in [2] was determined as 154%. Also, the z-score in assay [3] (setting [10]) is 0.785; in assay [3] (setting [11]), -0.814; in assay [3] (setting [12]), 0.622. In addition, the fluorescence slope is -0.431 (inactive) in assay [5] and 0.0046 (inactive) in assay [7]. For the same compound, the NADPH fluorescence slope in assay [6] was -9.2e-05 (inactive). The result in assay [8] was inactive.

The record behind these values is PubChem BioAssay.
